According to ChEMBL document CHEMBL2177088, “Melittin suppresses VEGF-A-induced tumor growth by blocking VEGFR-2 and the COX-2-mediated MAPK signaling pathway” (J Nat Prod, 2012):
The source made the active and inactive calls. The calls are words filed in the database; no cut-off is given here.

How the values were obtained:
[1] = tested on: HUVEC; assay: Antiangiogenic activity against VEGFA-stimulated capillary differentiation in HUVEC after 18 hrs by matrigel assay; type: functional, cell-based; settings: Homo sapiens
Summary of the method: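 VEGF-A-HUVECs (HUVECs stably transfected with pcDNA3.1 carrying mouse VEGF-A164, G418-selected) were plated at 1 × 10^5 cells on polymerised growth factor-reduced Matrigel (5 mg/mL) with 5, 10 or 20 μM. They were incubated 18 h at 37 °C, 5% CO2, then washed, fixed and photographed (100×). Tube area per random field was quantified by image analysis. Three experiments in triplicate; IC50 read from the dose curve.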

[2] = tested on: HUVEC; assay: Antiangiogenic activity against VEGFA-stimulated cell proliferation in HUVEC after 48 hrs by BrdU incorporation assay; type: functional, cell-based; settings: Homo sapiens
[3] = tested on: Lewis lung carcinoma cell line; assay: Antiangiogenic activity against VEGFA-stimulated mouse highly metastatic LLC cells xenografted in C57BL/6 mouse assessed as reduction of vessel formation at 5 mg/kg, sc qd for 7 days relative to control; type: functional; parameters: scale not given: the % may be the effect or the level left; settings: route subcutaneous
Summary of the method: (§1)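 VEGF-A-hm LLC cells (5 × 10^5 in 50 μL) were inoculated intradermally into the back skin of mice. Compound was given sc at 0.5 or 5 mg/kg/day for 7 days, starting day 3 after inoculation. Mice were killed on day 10 and the inoculated skin separated from underlying tissue. Only vessels directly supplying the tumour were counted under a dissecting microscope; reduction is versus untreated control.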

[4] = tested on: Lewis lung carcinoma cell line; assay: Antitumor activity against VEGFA-stimulated mouse highly metastatic LLC cells xenografted in C57BL/6 mouse assessed as tumor growth inhibition at 5 mg/kg, […] relative to control; type: functional; settings: sc, 432 h, route subcutaneous, read-out: TGI
[5] = tested on: HUVEC; assay: Down regulation of VEGFA-stimulated VEGF-A expression in HUVEC at 5 to 20 uM after 24 hrs by Western blot analysis in presence of p38 inhibitor SB203580; type: functional, cell-based; settings: Homo sapiens
[6] = tested on: HUVEC; assay: Down regulation of VEGFA-stimulated COX2 expression in HUVEC at 5 to 20 uM after 24 hrs by Western blot analysis in presence of p38 inhibitor SB203580; type: functional, cell-based; settings: Homo sapiens
[7] = biological target: T1, MAP kinase p38 (Homo sapiens) (UniProt O15264+Q15759+Q16539+P53778); assay: Increase of VEGFA-stimulated p38 phosphorylation in HUVEC by Western blot analysis in presence of p38 inhibitor SB203580; type: protein assay
Summary of the method: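 VEGF-A-HUVECs were pretreated 30 min with SB203580 before the compound was added. Lysates with phosphatase inhibitors (10 μg/lane) were separated by 10% SDS-PAGE and immunoblotted (1:1000) for phospho-p38 and total p38, detected by HRP-ECL.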

[8] = biological target: T1, MAP kinase p38 (Homo sapiens); assay: Increase of VEGFA-stimulated p38 phosphorylation in HUVEC by Western blot analysis; type: protein assay
Summary of the method: (§2)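 VEGF-A-HUVECs exposed to 1, 5 or 10 μM were lysed with protease and phosphatase inhibitors (1 mM NaF, 1 mM Na3VO4). Lysates (10 μg/lane) were run on 10% SDS-PAGE and immunoblotted (1:1000) for phospho- and total ERK1/2, JNK and p38, detected by HRP-ECL.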

[9] = biological target: c-Jun N-terminal kinase, JNK (Homo sapiens) (UniProt P45983+P53779+P45984); assay: Inhibition of VEGFA-stimulated JNK phosphorylation in HUVEC by Western blot analysis; type: cell-based; summary of the method: as §2
[10] = biological target: Mitogen-activated protein kinase; ERK1/ERK2 (Homo sapiens) (UniProt P27361+P28482); assay: Inhibition of VEGFA-stimulated ERK1/2 phosphorylation in HUVEC by Western blot analysis; type: protein assay; summary of the method: as §2
Mitogen-activated protein kinase; ERK1/ERK2 (Homo sapiens), sequence (P27361 whole entry, looked up): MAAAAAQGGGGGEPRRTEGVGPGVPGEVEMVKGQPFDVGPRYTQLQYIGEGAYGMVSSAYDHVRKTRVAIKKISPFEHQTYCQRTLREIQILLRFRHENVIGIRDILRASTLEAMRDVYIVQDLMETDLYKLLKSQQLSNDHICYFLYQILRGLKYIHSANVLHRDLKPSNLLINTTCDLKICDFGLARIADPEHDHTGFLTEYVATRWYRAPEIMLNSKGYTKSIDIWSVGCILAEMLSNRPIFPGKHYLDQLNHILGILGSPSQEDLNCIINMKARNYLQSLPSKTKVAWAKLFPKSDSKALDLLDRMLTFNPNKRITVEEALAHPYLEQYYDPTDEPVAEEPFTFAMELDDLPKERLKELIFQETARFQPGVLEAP
Mitogen-activated protein kinase; ERK1/ERK2 (Homo sapiens), sequence (P28482 whole entry, looked up): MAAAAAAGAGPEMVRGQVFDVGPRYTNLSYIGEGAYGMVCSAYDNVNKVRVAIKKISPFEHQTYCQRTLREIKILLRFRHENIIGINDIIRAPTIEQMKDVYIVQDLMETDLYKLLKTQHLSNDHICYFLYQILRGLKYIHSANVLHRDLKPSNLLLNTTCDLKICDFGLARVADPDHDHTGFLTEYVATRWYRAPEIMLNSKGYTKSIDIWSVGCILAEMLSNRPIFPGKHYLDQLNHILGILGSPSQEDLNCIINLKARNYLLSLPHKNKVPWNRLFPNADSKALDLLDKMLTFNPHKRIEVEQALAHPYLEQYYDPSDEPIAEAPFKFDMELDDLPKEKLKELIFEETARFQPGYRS

[11] = tested on: HUVEC; assay: Inhibition of VEGFA-stimulated VEGF production in HUVEC at 5 to 20 uM after 24 hrs by enzyme immunoassay; type: functional, cell-based; settings: Homo sapiens
[12] = tested on: HUVEC; assay: Inhibition of VEGFA-stimulated PGE2 production in HUVEC at 5 to 20 uM after 24 hrs by ELISA; type: functional, cell-based; settings: Homo sapiens
[13] = tested on: HUVEC; assay: Down regulation of COX2 expression in HUVEC at 5 to 20 uM after 24 hrs by Western blot analysis; type: functional, cell-based; settings: Homo sapiens
[14] = tested on: HUVEC; assay: Down regulation of VEGF-A expression in HUVEC at 5 to 20 uM after 24 hrs by Western blot analysis; type: functional, cell-based; settings: Homo sapiens
[15] = tested on: HUVEC; assay: Down regulation of VEGFR2 expression in HUVEC at 5 to 20 uM after 24 hrs by Western blot analysis; type: functional, cell-based; settings: Homo sapiens
[16] = tested on: HUVEC; assay: Down regulation of COX2 expression in VEGFA-stimulated HUVEC at 5 to 20 uM after 24 hrs by Western blot analysis; type: functional, cell-based; settings: Homo sapiens
[17] = tested on: HUVEC; assay: Down regulation of VEGF-A expression in VEGFA-stimulated HUVEC at 5 to 20 uM after 24 hrs by Western blot analysis; type: functional, cell-based; settings: Homo sapiens
[18] = tested on: HUVEC; assay: Down regulation of VEGFR2 expression in VEGFA-stimulated HUVEC at 5 to 20 uM after 24 hrs by Western blot analysis; type: functional, cell-based; settings: Homo sapiens
[19] = Cytotoxicity against HUVEC assessed as cell viability at 40 uM after 48 hrs by MTT assay relative to control; type: cell-based; settings: human, HUVEC cells; read-out: Activity
Summary of the method: (§3)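 Native (non-transfected) HUVECs were seeded at 1 × 10^4 cells/well on 0.1% gelatin in complete M199 for 24 h. They were then exposed to 1, 5, 10, 20 or 40 μM in serum-free M199 for 48 h at 37 °C. MTT was added for 3 h and formazan dissolved in 2-propanol. After centrifugation, supernatant absorbance was read at 570 nm and expressed as % of control. Three independent experiments in triplicate.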

[20] = Cytotoxicity against HUVEC assessed as cell viability at 20 uM after 48 hrs by MTT assay relative to control; type: cell-based; settings: human, HUVEC cells; read-out: Activity; summary of the method: as §3
[21] = Cytotoxicity against HUVEC assessed as cell viability at 10 uM after 48 hrs by MTT assay relative to control; type: cell-based; settings: human, HUVEC cells; read-out: Activity; summary of the method: as §3
[22] = Cytotoxicity against HUVEC assessed as cell viability at 5 uM after 48 hrs by MTT assay relative to control; type: cell-based; settings: human, HUVEC cells; read-out: Activity; summary of the method: as §3
[23] = Cytotoxicity against HUVEC assessed as cell viability at 1 uM after 48 hrs by MTT assay relative to control; type: cell-based; settings: human, HUVEC cells; read-out: Activity; summary of the method: as §3
[24] = tested on: Mus musculus; assay: Toxicity in VEGFA-stimulated mouse highly metastatic LLC cells xenografted C57BL/6 mouse assessed as mortality at 0.5 to 5 mg/kg, sc qd for 7 days; type: organism-based; parameters: dose 0.5-5 mg/kg, route subcutaneous; settings: in vivo, 168 h
[25] = tested on: Mus musculus; assay: Toxicity in VEGFA-stimulated mouse highly metastatic LLC cells xenografted C57BL/6 mouse assessed as lethargy at 0.5 to 5 mg/kg, sc qd for 7 days; type: organism-based; parameters: dose 0.5-5 mg/kg, route subcutaneous; settings: in vivo, 168 h
[26] = tested on: Mus musculus; assay: Toxicity in VEGFA-stimulated mouse highly metastatic LLC cells xenografted C57BL/6 mouse assessed as hair loss at 0.5 to 5 mg/kg, sc qd for 7 days; type: organism-based; parameters: dose 0.5-5 mg/kg, route subcutaneous; settings: in vivo, 168 h
[27] = tested on: Lewis lung carcinoma cell line; assay: Antiangiogenic activity against VEGFA-stimulated mouse highly metastatic LLC cells xenografted in C57BL/6 mouse assessed as reduction of vessel formation at 0.5 mg/kg, sc qd for 7 days relative to control; type: functional; parameters: scale not given: the % may be the effect or the level left; settings: route subcutaneous; summary of the method: as §1
[28] = tested on: Mus musculus; assay: Toxicity in VEGFA-stimulated mouse highly metastatic LLC cells xenografted C57BL/6 mouse assessed as mortality at 0.5 to 5 mg/kg, sc qd for 18 days; type: organism-based; parameters: dose 0.5-5 mg/kg, route subcutaneous; settings: in vivo, 432 h
Summary of the method: (§4)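 C57BL/6 mice bearing sc right-flank VEGF-A-hm LLC tumours (1 × 10^6 cells) were dosed sc at 0.5 or 5 mg/kg from day 12 after inoculation, over the 18-day growth study. Animals were monitored for body weight loss, lethargy, hair loss and mortality.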

[29] = tested on: Mus musculus; assay: Toxicity in VEGFA-stimulated mouse highly metastatic LLC cells xenografted C57BL/6 mouse assessed as hair loss at 0.5 to 5 mg/kg, sc qd for 18 days; type: organism-based; parameters: dose 0.5-5 mg/kg, route subcutaneous; settings: in vivo, 432 h; summary of the method: as §4
[30] = tested on: Mus musculus; assay: Toxicity in VEGFA-stimulated mouse highly metastatic LLC cells xenografted C57BL/6 mouse assessed as lethargy at 0.5 to 5 mg/kg, sc qd for 18 days; type: organism-based; parameters: dose 0.5-5 mg/kg, route subcutaneous; settings: in vivo, 432 h; summary of the method: as §4
[31] = tested on: Mus musculus; assay: Toxicity in VEGFA-stimulated mouse highly metastatic LLC cells xenografted C57BL/6 mouse assessed as reduction of body weight at 0.5 to 5 mg/kg, sc qd for 18 days; type: organism-based; parameters: dose 0.5-5 mg/kg, route subcutaneous; settings: in vivo, 432 h; summary of the method: as §4
[32] = tested on: Lewis lung carcinoma cell line; assay: Antitumor activity against VEGFA-stimulated mouse highly metastatic LLC cells xenografted in C57BL/6 mouse assessed as reduction of tumor weight at 5 mg/kg, […] relative to control; type: functional; parameters: scale not given: the % may be the effect or the level left; settings: route subcutaneous
[33] = tested on: Lewis lung carcinoma cell line; assay: Antitumor activity against VEGFA-stimulated mouse highly metastatic LLC cells xenografted in C57BL/6 mouse assessed as reduction of tumor weight at 0.5 mg/kg, […] relative to control; type: functional; parameters: scale not given: the % may be the effect or the level left; settings: route subcutaneous
[34] = tested on: Lewis lung carcinoma cell line; assay: Antitumor activity against VEGFA-stimulated mouse highly metastatic LLC cells xenografted in C57BL/6 mouse assessed as tumor growth inhibition at 0.5 mg/kg, […] relative to control; type: functional; settings: sc, 432 h, route subcutaneous, read-out: TGI

## CS(=O)(=O)Nc1ccc([N+](=O)[O-])cc1OC1CCCCC1 [NS-398]
[1]
  inhibition: Active
[2]
  inhibition: Active
[3]
  Activity: 22%
[4]
  inhibition in vivo at 5 mg/kg: 42%

## CC[C@H](C)[C@H](NC(=O)CN)C(=O)NCC(=O)N[C@@H](C)C(=O)N[C@H](C(=O)N[C@@H](CC(C)C)C(=O)N[C@@H](CCCCN)C(=O)N[C@H](C(=O)N[C@@H](CC(C)C)C(=O)N[C@H](C(=O)N[C@H](C(=O)NCC(=O)N[C@@H](CC(C)C)C(=O)N1CCC[C@H]1C(=O)N[C@@H](C)C(=O)N[C@@H](CC(C)C)C(=O)N[C@H](C(=O)N[C@@H](CO)C(=O)N[C@@H](Cc1c[nH]c2ccccc12)C(=O)N[C@H](C(=O)N[C@@H](CCCCN)C(=O)N[C@@H](CCCNC(=N)N)C(=O)N[C@@H](CCCCN)C(=O)N[C@@H](CCCNC(=N)N)C(=O)N[C@@H](CCC(N)=O)C(=O)N[C@@H](CCC(N)=O)C(N)=O)[C@@H](C)CC)[C@@H](C)CC)[C@@H](C)O)[C@@H](C)O)C(C)C)C(C)C [MELITTIN]
[5]
  Activity: inactive
[6]
  Activity: inactive
[7]
  Activity: inactive
[8]
  Activity: Dose-dependent effect
[9]
  inhibition: Active
[10]
  inhibition: Dose-dependent effect
[11]
  inhibition: Active
[12]
  inhibition: Active
[13]
  Activity: inactive
[14]
  Activity: inactive
[15]
  Activity: inactive
[16]
  Activity: Active
[17]
  Activity: Active
[18]
  Activity: Active
[1]
  IC50: 13 µM
  inhibition: Dose-dependent effect
[2]
  IC50: 18 µM
  inhibition: Dose-dependent effect
[19]
  viability at 48 h, 40 µM: 96.5%
[20]
  viability at 48 h, 20 µM: 98.5%
[21]
  viability at 48 h, 10 µM: 99.4%
[22]
  viability at 48 h, 5 µM: 98.9%
[23]
  viability at 48 h, 1 µM: 104%
[24]
  Activity: Non-toxic
[25]
  Activity: Non-toxic
[26]
  Activity: Non-toxic
[3]
  Activity: 59%
[27]
  Activity: 52%
[28]
  Activity: Non-toxic
[29]
  Activity: Non-toxic
[30]
  Activity: Non-toxic
[31]
  Activity: Non-toxic
[32]
  Activity: 91%
[4]
  inhibition in vivo at 5 mg/kg: 57%
[33]
  Activity: 60%
[34]
  inhibition in vivo at 0.5 mg/kg: 25%
